From ChEMBL document CHEMBL4130609, “Nitrobenzoyl Sesquiterpenoids with Cytotoxic Activities from a Marine-Derived Aspergillus ochraceus Fungus” (J Nat Prod, 2018)

What was measured:
ACHN = assay: Cytotoxicity against human ACHN cells after 72 hrs by CCK8 assay; assay type: functional, cell-based
Method in brief: (§1)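 ACHN cells grown in MEM with 10% FBS; OS-RC-2 and 786-O cells grown in RPMI1640 with 10% FBS. Seeded at 400 to 800 cells/well and treated with a 9-point series from 100 down to 0.00153 μM, or solvent control, for 72 h. Viability read by CCK-8 absorbance at 450 nm in triplicate. IC50 taken from dose–response curves.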

OS-RC-2 = assay: Cytotoxicity against human OS-RC2 cells after 72 hrs by CCK8 assay; assay type: functional, cell-based; details: OS-RC-2, 72 h; method in brief: as §1
786-0 [1] = assay: Cytotoxicity against human 786-O cells after 72 hrs by CCK8 assay; assay type: functional, cell-based; details: 786-0, 72 h; method in brief: as §1
RAW264.7 [2] = assay: Cytotoxicity against mouse RAW264.7 cells at 0.5 to 4 uM after 8 hrs by MTT assay; assay type: cell-based; details: raw264.7, 8 h
Method in brief: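 Luciferase-reporter RAW264.7 cells received compounds at 4, 2, 1 and 0.5 μM for 30 min, then 1 μg/mL LPS for 8 h. Viability at these concentrations was assessed by MTT.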

786-0 [3] = assay: Cell cycle arrest in human 786-O cells assessed as accumulation at G0/G1 phase at 1 uM after 24 hrs by propidium iodide staining based flow cytometric method (reference value: 42.07%); assay type: functional
786-0 [4] = assay: Cell cycle arrest in human 786-O cells assessed as accumulation at S phase at 1 uM after 24 hrs by propidium iodide staining based flow cytometric method (reference value: 47.35%); assay type: functional
786-0 [5] = assay: Cell cycle arrest in human 786-O cells assessed as accumulation at G2/M phase at 1 uM after 24 hrs by propidium iodide staining based flow cytometric method (reference value: 10.58%); assay type: functional
786-0 [6] = assay: Cell cycle arrest in human 786-O cells assessed as accumulation at G0/G1 phase at 2 uM after 24 hrs by propidium iodide staining based flow cytometric method (reference value: 42.07%); assay type: functional
786-0 [7] = assay: Cell cycle arrest in human 786-O cells assessed as accumulation at S phase at 2 uM after 24 hrs by propidium iodide staining based flow cytometric method (reference value: 47.35%); assay type: functional
786-0 [8] = assay: Cell cycle arrest in human 786-O cells assessed as accumulation at G2/M phase at 2 uM after 24 hrs by propidium iodide staining based flow cytometric method (reference value: 10.58%); assay type: functional
786-0 [9] = assay: Cell cycle arrest in human 786-O cells assessed as accumulation at G0/G1 phase at 1 uM after 72 hrs by propidium iodide staining based flow cytometric method (reference value: 44.95%); assay type: functional
786-0 [10] = assay: Cell cycle arrest in human 786-O cells assessed as accumulation at S phase at 1 uM after 72 hrs by propidium iodide staining based flow cytometric method (reference value: 42.76%); assay type: functional
786-0 [11] = assay: Cell cycle arrest in human 786-O cells assessed as accumulation at G2/M phase at 1 uM after 72 hrs by propidium iodide staining based flow cytometric method (reference value: 12.29%); assay type: functional
786-0 [12] = assay: Cell cycle arrest in human 786-O cells assessed as accumulation at G0/G1 phase at 2 uM after 72 hrs by propidium iodide staining based flow cytometric method (reference value: 44.95%); assay type: functional
786-0 [13] = assay: Cell cycle arrest in human 786-O cells assessed as accumulation at S phase at 2 uM after 72 hrs by propidium iodide staining based flow cytometric method (reference value: 42.76%); assay type: functional
786-0 [14] = assay: Cell cycle arrest in human 786-O cells assessed as accumulation at G2/M phase at 2 uM after 72 hrs by propidium iodide staining based flow cytometric method (reference value: 12.29%); assay type: functional
786-0 [15] = assay: Induction of apoptosis in human 786-O cells assessed as live cells at 1 uM after 24 hrs by Annexin-V-FITC/propidium iodide staining based flow cytometric method (reference value: 81.4%); assay type: functional
786-0 [16] = assay: Induction of apoptosis in human 786-O cells assessed as early apoptotic cells at 1 uM after 24 hrs by Annexin-V-FITC/propidium iodide staining based flow cytometric method (reference value: 1.6%); assay type: functional
786-0 [17] = assay: Induction of apoptosis in human 786-O cells assessed as late apoptotic cells at 1 uM after 24 hrs by Annexin-V-FITC/propidium iodide staining based flow cytometric method (reference value: 7%); assay type: functional
786-0 [18] = assay: Induction of apoptosis in human 786-O cells assessed as necrotic cells at 1 uM after 24 hrs by Annexin-V-FITC/propidium iodide staining based flow cytometric method (reference value: 10%); assay type: functional
786-0 [19] = assay: Induction of apoptosis in human 786-O cells assessed as live cells at 2 uM after 24 hrs by Annexin-V-FITC/propidium iodide staining based flow cytometric method (reference value: 81.4%); assay type: functional
786-0 [20] = assay: Induction of apoptosis in human 786-O cells assessed as early apoptotic cells at 2 uM after 24 hrs by Annexin-V-FITC/propidium iodide staining based flow cytometric method (reference value: 1.6%); assay type: functional
786-0 [21] = assay: Induction of apoptosis in human 786-O cells assessed as late apoptotic cells at 2 uM after 24 hrs by Annexin-V-FITC/propidium iodide staining based flow cytometric method (reference value: 7%); assay type: functional
786-0 [22] = assay: Induction of apoptosis in human 786-O cells assessed as necrotic cells at 2 uM after 24 hrs by Annexin-V-FITC/propidium iodide staining based flow cytometric method (reference value: 10%); assay type: functional
786-0 [23] = assay: Induction of apoptosis in human 786-O cells assessed as live cells at 1 uM after 72 hrs by Annexin-V-FITC/propidium iodide staining based flow cytometric method (reference value: 82.2%); assay type: functional
786-0 [24] = assay: Induction of apoptosis in human 786-O cells assessed as early apoptotic cells at 1 uM after 72 hrs by Annexin-V-FITC/propidium iodide staining based flow cytometric method (reference value: 1.2%); assay type: functional
786-0 [25] = assay: Induction of apoptosis in human 786-O cells assessed as late apoptotic cells at 1 uM after 72 hrs by Annexin-V-FITC/propidium iodide staining based flow cytometric method (reference value: 4.2%); assay type: functional
786-0 [26] = assay: Induction of apoptosis in human 786-O cells assessed as necrotic cells at 1 uM after 72 hrs by Annexin-V-FITC/propidium iodide staining based flow cytometric method (reference value: 12.5%); assay type: functional
786-0 [27] = assay: Induction of apoptosis in human 786-O cells assessed as live cells at 2 uM after 72 hrs by Annexin-V-FITC/propidium iodide staining based flow cytometric method (reference value: 82.2%); assay type: functional
786-0 [28] = assay: Induction of apoptosis in human 786-O cells assessed as early apoptotic cells at 2 uM after 72 hrs by Annexin-V-FITC/propidium iodide staining based flow cytometric method (reference value: 1.2%); assay type: functional
786-0 [29] = assay: Induction of apoptosis in human 786-O cells assessed as late apoptotic cells at 2 uM after 72 hrs by Annexin-V-FITC/propidium iodide staining based flow cytometric method (reference value: 4.2%); assay type: functional
786-0 [30] = assay: Induction of apoptosis in human 786-O cells assessed as necrotic cells at 2 uM after 72 hrs by Annexin-V-FITC/propidium iodide staining based flow cytometric method (reference value: 12.5%); assay type: functional
RAW264.7 [31] = assay: Inhibition of LPS-induced NFkappaB (unknown origin) activation expressed in mouse RAW264.7 cells at 4 uM pretreated for 30 mins followed by LPS-stimulation after 8 hrs by luciferase reporter gene assay relative to control; assay type: cell-based; details: Homo sapiens
Method in brief: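 RAW264.7 cells stably carrying an NF-κB luciferase reporter were pretreated with compounds for 30 min at 4, 2, 1 and 0.5 μM. They were then stimulated with 1 μg/mL LPS for 8 h. Luciferase activity was measured in triplicate. BAY11-7082 at 5 μM served as positive control.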

## CC(=O)OC[C@@]1(C)CCC[C@]2(C)[C@H]3COC(=O)C3=C[C@@H](OC(=O)c3ccc([N+](=O)[O-])cc3)[C@@H]12
ACHN
  IC50: 13 µM
OS-RC-2
  IC50: 11 µM
786-0 [1]
  IC50: 14 µM
RAW264.7 [2]
  Activity: Non-Toxic

## C[C@]1(COC(=O)c2ccc([N+](=O)[O-])cc2)CCC[C@@]2(C)[C@H]1[C@H](O)C=C1C(=O)OC[C@@]12O
ACHN
  IC50: 11 µM
OS-RC-2
  IC50: 8.2 µM
786-0 [1]
  IC50: 4.3 µM

## CC(=O)OC[C@@]1(C)CCC[C@@]2(C)[C@H]1[C@H](OC(=O)c1ccc([N+](=O)[O-])cc1)C=C1C(=O)OC[C@@]12O
ACHN
  IC50: 4.1 µM
OS-RC-2
  IC50: 5.3 µM
786-0 [1]
  IC50: 2.3 µM
786-0 [3]
  Activity: 38%
786-0 [4]
  Activity: 47%
786-0 [5]
  Activity: 8.53%
786-0 [6]
  Activity: 42.23%
786-0 [7]
  Activity: 49.91%
786-0 [8]
  Activity: 7.86%
786-0 [9]
  Activity: 54.16%
786-0 [10]
  Activity: 32.77%
786-0 [11]
  Activity: 13.06%
786-0 [12]
  Activity: 51.06%
786-0 [13]
  Activity: 35.56%
786-0 [14]
  Activity: 13.38%
786-0 [15]
  Activity: 78.6%
786-0 [16]
  Activity: 1.3%
786-0 [17]
  Activity: 4.3%
786-0 [18]
  Activity: 15.8%
786-0 [19]
  Activity: 66.5%
786-0 [20]
  Activity: 1.1%
786-0 [21]
  Activity: 6.5%
786-0 [22]
  Activity: 26%
786-0 [23]
  Activity: 74.7%
786-0 [24]
  Activity: 1.7%
786-0 [25]
  Activity: 5%
786-0 [26]
  Activity: 18.6%
786-0 [27]
  Activity: 58.3%
786-0 [28]
  Activity: 1%
786-0 [29]
  Activity: 9.1%
786-0 [30]
  Activity: 31.5%
RAW264.7 [2]
  Activity: Non-Toxic

## C[C@]1(COC(=O)c2ccc([N+](=O)[O-])cc2)CCC[C@]2(C)[C@H]3COC(=O)C3=C[C@@H](O)[C@@H]12
ACHN
  IC50: 30 µM
OS-RC-2
  IC50: 23 µM
786-0 [1]
  IC50: 24 µM
RAW264.7 [31]
  inhibition: 16%
RAW264.7 [2]
  Activity: Non-Toxic

## CO[C@H]1C2=C(COC2=O)[C@@]2(C)CCC[C@](C)(CO)[C@@H]2[C@@H]1O
RAW264.7 [2]
  Activity: Non-Toxic

## CNC(=O)c1cc(Oc2ccc(NC(=O)Nc3ccc(Cl)c(C(F)(F)F)c3)cc2)ccn1 [SORAFENIB]
ACHN
  IC50: 3.4 µM
OS-RC-2
  IC50: 7 µM
786-0 [1]
  IC50: 4.9 µM

## C[C@]1(CO)CCC[C@@]2(C)[C@H]1[C@H](OC(=O)c1ccc([N+](=O)[O-])cc1)C=C1C(=O)OC[C@@]12O
ACHN
  IC50: 1.5 µM
OS-RC-2
  IC50: 1.5 µM
786-0 [1]
  IC50: 0.89 µM

## C[C@]1(CO)CCC[C@]2(C)[C@H]3COC(=O)C3=C[C@@H](OC(=O)c3ccc([N+](=O)[O-])cc3)[C@@H]12
ACHN
  IC50: 25 µM
OS-RC-2
  IC50: 30 µM
786-0 [1]
  IC50: 20 µM
